Laboratory results published in ChEMBL document CHEMBL1150418, “Discovery of potent furan piperazine sodium channel blockers for treatment of neuropathic pain” (Bioorg Med Chem, 2008).
pIC50: −log10 of the molar value. Blank lines part the entries; values can stand above or below the compound they belong to.

Columns and labels:
[1] = target: T1, Sodium channel protein type 10 subunit alpha (Homo sapiens, UniProt Q9Y5Y9); test: Inhibition of human recombinant Nav1.8 channel expressed in HEK293 cells at 0.1 uM by whole cell voltage clamp technique; format: cell-based
Method in brief: (§1)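 HEK293 cells stably expressing recombinant human sodium channels, grown in high-glucose DMEM, 10% FBS, 2 mM sodium pyruvate, G418. Whole-cell voltage clamp; pipettes 0.8–2.5 MΩ; internal (mM) 135 CsF, 10 CsCl, 5 EGTA, 5 NaCl, 10 HEPES, pH 7.3 with CsOH. Holding pre-pulse set at midpoint of steady-state inactivation for each subtype.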
Target sequence in this assay (Q9Y5Y9 whole entry, looked up): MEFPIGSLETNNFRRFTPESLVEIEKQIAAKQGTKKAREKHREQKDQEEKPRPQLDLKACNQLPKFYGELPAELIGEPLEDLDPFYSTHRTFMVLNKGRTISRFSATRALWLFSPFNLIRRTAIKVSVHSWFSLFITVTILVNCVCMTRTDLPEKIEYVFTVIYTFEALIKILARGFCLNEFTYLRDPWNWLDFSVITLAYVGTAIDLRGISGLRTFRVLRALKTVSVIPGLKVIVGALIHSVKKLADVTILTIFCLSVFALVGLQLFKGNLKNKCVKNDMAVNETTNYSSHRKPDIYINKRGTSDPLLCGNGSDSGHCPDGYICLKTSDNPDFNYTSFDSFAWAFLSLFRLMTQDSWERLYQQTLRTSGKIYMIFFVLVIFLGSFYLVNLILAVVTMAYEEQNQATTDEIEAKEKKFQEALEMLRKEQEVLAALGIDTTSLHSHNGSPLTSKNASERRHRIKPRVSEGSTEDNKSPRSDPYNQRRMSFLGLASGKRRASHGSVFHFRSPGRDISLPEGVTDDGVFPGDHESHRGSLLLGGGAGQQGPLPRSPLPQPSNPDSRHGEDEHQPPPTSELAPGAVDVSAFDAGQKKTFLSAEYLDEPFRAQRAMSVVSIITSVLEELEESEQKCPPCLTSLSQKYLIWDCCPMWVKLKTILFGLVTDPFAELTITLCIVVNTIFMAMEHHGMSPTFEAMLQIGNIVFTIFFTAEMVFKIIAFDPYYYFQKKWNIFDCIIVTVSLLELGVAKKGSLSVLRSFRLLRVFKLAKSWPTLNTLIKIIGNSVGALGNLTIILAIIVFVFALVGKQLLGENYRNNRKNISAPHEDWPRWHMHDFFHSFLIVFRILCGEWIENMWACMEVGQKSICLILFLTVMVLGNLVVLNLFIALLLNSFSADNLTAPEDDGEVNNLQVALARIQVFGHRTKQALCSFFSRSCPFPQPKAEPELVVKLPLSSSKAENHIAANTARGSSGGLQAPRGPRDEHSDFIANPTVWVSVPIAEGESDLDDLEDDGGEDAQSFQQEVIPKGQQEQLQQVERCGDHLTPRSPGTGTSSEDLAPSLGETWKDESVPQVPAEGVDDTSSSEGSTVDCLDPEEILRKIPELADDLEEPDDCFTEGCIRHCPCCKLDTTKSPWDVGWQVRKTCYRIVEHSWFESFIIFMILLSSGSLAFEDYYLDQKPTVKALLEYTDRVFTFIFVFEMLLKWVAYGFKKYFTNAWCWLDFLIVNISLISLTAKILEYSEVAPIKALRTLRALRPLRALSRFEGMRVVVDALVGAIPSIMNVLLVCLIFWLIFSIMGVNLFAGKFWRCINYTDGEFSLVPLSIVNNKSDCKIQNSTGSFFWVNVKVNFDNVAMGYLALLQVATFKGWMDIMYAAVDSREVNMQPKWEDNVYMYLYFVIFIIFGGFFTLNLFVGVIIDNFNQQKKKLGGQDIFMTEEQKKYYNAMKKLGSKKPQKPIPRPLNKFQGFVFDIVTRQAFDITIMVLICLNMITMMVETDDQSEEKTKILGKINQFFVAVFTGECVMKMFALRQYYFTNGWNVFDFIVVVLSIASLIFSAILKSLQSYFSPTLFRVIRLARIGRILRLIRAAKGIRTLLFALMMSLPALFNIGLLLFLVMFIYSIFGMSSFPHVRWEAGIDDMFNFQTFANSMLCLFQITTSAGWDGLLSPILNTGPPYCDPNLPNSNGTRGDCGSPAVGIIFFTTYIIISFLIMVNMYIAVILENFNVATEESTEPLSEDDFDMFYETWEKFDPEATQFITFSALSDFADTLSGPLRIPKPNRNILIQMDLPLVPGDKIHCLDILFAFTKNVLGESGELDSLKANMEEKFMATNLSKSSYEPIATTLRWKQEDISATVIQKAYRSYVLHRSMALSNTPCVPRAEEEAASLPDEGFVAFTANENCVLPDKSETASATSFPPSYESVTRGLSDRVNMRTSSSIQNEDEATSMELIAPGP

[2] = target: T1, Sodium channel protein type 10 subunit alpha; test: Inhibition of human recombinant Nav1.8 channel expressed in HEK293 cells at 1 uM by whole cell voltage clamp technique; format: cell-based; method in brief: as §1
Target sequence in this assay (Q9Y5Y9 whole entry, looked up): as above

[3] = target: Sodium channel protein type 10 subunit alpha (Rattus norvegicus) (UniProt Q62968); test: Blockade of Nav1.8 channel in rat dorsal root ganglion neurons assessed as inhibition of TTX-R current at 10 uM by whole cell patch clamp technique; format: tissue-based
Method in brief: (§2)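 Whole-cell voltage clamp of TTX-resistant currents in dissociated rat DRG neurons. Pipette (mM): CsF 135, NaCl 5, CsCl 10, EGTA 5, HEPES 10, pH 7.2. Bath (mM): NaCl 22, choline Cl 110, CaCl2 1.8, MgCl2 0.8, HEPES 10, glucose 5, pH 7.4. Inactivated-state protocol with pre-pulse at V1/2 (−40 mV). Mean ± SEM of two to six determinations.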

[4] = target: Sodium channel protein type 10 subunit alpha (Rattus norvegicus, UniProt Q62968); test: Blockade of Nav1.8 channel in rat dorsal root ganglion neurons assessed as inhibition of TTX-R current by whole cell patch clamp technique; format: tissue-based; method in brief: as §2
[5] = target: T1, Sodium channel protein type 10 subunit alpha; test: Inhibition of human recombinant Nav1.8 channel expressed in HEK293 cells by whole cell voltage clamp technique; format: cell-based; method in brief: as §1
Target sequence in this assay (Q9Y5Y9 whole entry): as the sequence (Q9Y5Y9 whole entry, looked up) above

[6] = target: Sodium channel protein type 2 subunit alpha (Homo sapiens, UniProt Q99250); test: Inhibition of human recombinant Nav1.2 channel expressed in HEK293 cells by whole cell voltage clamp technique; format: cell-based
Method in brief: (§3)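 HEK293 cells stably expressing recombinant human sodium channels, grown in high-glucose DMEM, 10% FBS, 2 mM sodium pyruvate, G418. Holding pre-pulse set at midpoint of steady-state inactivation for each subtype.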

Rattus norvegicus [7] = test: Analgesic activity in ip dosed Sprague-Dawley rat assessed as attenuation of mechanical allodynia in chung model of neuropathic pain
Rattus norvegicus [8] = test: Effect on locomotor activity in ip dosed Sprague-Dawley rat
Rattus norvegicus [9] = test: Analgesic activity in ip dosed Sprague-Dawley rat by rotarod test
[10] = Ratio of drug level in brain to plasma in Sprague-Dawley rat; format: ADME; conditions: Sprague-Dawley, brain and plasma
[11] = target: Sodium channel protein type 10 subunit alpha (Mus musculus, UniProt Q6QIY3); test: Inhibition of mouse recombinant Nav1.8 channel expressed in HEK293 cells by isotopic efflux assay; format: cell-based
[12] = target: Sodium channel protein type 10 subunit alpha (Rattus norvegicus) (UniProt Q62968); test: Blockade of Nav1.8 channel in rat dorsal root ganglion neurons assessed as inhibition of TTX-R current at 0.3 uM by whole cell patch clamp technique; format: tissue-based; method in brief: as §2
[13] = target: T1, Sodium channel protein type 10 subunit alpha; test: Inhibition of human recombinant Nav1.8 channel expressed in HEK293 cells at 0.3 uM by whole cell voltage clamp technique; format: cell-based; method in brief: as §1
Target sequence in this assay (Q9Y5Y9 whole entry, looked up): as above

[14] = target: Sodium channel protein type 5 subunit alpha (Homo sapiens, UniProt Q14524); test: Inhibition of human recombinant Nav1.5 channel expressed in HEK293 cells by whole cell voltage clamp technique; format: cell-based; method in brief: as §3
Rattus norvegicus [15] = test: Analgesic activity in po dosed Sprague-Dawley rat assessed as attenuation of mechanical allodynia in chung model of neuropathic pain; format: functional
Rattus norvegicus [16] = test: Effect on locomotor activity in po dosed Sprague-Dawley rat; format: functional
Method in brief: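 Open-field locomotor activity recorded with photobeam activity monitors during the light cycle; groups of at least six rats, mean ± SEM.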

Rattus norvegicus [17] = test: Analgesic activity in po dosed Sprague-Dawley rat by edge test; format: functional
Method in brief: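 Balance test: rats placed on 0.5-cm-thick edges of a 40 × 40 × 36 cm plexiglass box, must pull up onto the edge and avoid falling; cut-off 2 min. Groups of at least six rats.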

[18] = Plasma clearance in Sprague-Dawley rat at 10 mg/kg; format: ADME, organism-based; design: dose 10 mg/kg
Method in brief: (§4)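 Rat pharmacokinetics after administration at 10 mg/kg in 10% DMSO/PEG400.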

[19] = Cmax in Sprague-Dawley rat at 10 mg/kg, po; format: ADME, organism-based; design: dose 10 mg/kg, route oral; conditions: in vivo; method in brief: as §4
[20] = Volume of distribution at steady state in Sprague-Dawley rat at 10 mg/kg; format: ADME, organism-based; design: dose 10 mg/kg; conditions: in vivo, read-out: Vdss; method in brief: as §4
[21] = Oral bioavailability in Sprague-Dawley rat at 10 mg/kg; format: ADME, organism-based; conditions: in vivo; method in brief: as §4
[22] = target: T2, 5-hydroxytryptamine receptor 1A (Homo sapiens) (UniProt P08908); test: Binding affinity to 5HT1A receptor at 10 uM
T2 sequence (whole entry): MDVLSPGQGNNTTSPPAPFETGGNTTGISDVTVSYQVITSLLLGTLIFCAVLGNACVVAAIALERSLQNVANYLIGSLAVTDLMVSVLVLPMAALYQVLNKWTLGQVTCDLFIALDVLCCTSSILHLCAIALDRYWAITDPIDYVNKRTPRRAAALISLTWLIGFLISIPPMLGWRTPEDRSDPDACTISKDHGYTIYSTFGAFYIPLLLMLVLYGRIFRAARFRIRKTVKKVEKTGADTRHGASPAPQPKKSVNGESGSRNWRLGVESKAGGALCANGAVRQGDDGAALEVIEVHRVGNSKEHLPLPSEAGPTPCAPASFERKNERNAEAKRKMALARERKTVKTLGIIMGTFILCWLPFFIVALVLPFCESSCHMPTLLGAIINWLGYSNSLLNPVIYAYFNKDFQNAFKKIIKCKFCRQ

[23] = target: 5-hydroxytryptamine receptor 1B (Homo sapiens) (UniProt P28222); test: Binding affinity to 5HT1B receptor at 10 uM
Rattus norvegicus [24] = test: Analgesic activity in po dosed Sprague-Dawley rat by rotarod test; format: functional
Method in brief: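 Accelerating rotorod: after 30-min acclimation, rats placed on 9-cm rod ramping 0–20 rpm over 60 s; latency to fall recorded, maximum 60 s; three training sessions per rat. Groups of at least six rats; mean ± SEM.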

[25] = target: Sodium channel protein type 10 subunit alpha (Rattus norvegicus) (UniProt Q62968); test: Blockade of Nav1.8 channel in rat dorsal root ganglion neurons assessed as inhibition of TTX-R current at 0.1 uM by whole cell patch clamp technique; format: tissue-based; method in brief: as §2
[26] = target: Sodium channel protein type 10 subunit alpha (Rattus norvegicus) (UniProt Q62968); test: Blockade of Nav1.8 channel in rat dorsal root ganglion neurons assessed as inhibition of TTX-R current at 1 uM by whole cell patch clamp technique; format: tissue-based; method in brief: as §2
[27] = target: Sodium channel protein type 10 subunit alpha (Rattus norvegicus) (UniProt Q62968); test: Blockade of Nav1.8 channel in rat dorsal root ganglion neurons assessed as inhibition of TTX-R current at 3 uM by whole cell patch clamp technique; format: tissue-based; method in brief: as §2

Chain of Sodium channel protein type 10 subunit alpha (Rattus norvegicus) (Q62968 whole entry, looked up): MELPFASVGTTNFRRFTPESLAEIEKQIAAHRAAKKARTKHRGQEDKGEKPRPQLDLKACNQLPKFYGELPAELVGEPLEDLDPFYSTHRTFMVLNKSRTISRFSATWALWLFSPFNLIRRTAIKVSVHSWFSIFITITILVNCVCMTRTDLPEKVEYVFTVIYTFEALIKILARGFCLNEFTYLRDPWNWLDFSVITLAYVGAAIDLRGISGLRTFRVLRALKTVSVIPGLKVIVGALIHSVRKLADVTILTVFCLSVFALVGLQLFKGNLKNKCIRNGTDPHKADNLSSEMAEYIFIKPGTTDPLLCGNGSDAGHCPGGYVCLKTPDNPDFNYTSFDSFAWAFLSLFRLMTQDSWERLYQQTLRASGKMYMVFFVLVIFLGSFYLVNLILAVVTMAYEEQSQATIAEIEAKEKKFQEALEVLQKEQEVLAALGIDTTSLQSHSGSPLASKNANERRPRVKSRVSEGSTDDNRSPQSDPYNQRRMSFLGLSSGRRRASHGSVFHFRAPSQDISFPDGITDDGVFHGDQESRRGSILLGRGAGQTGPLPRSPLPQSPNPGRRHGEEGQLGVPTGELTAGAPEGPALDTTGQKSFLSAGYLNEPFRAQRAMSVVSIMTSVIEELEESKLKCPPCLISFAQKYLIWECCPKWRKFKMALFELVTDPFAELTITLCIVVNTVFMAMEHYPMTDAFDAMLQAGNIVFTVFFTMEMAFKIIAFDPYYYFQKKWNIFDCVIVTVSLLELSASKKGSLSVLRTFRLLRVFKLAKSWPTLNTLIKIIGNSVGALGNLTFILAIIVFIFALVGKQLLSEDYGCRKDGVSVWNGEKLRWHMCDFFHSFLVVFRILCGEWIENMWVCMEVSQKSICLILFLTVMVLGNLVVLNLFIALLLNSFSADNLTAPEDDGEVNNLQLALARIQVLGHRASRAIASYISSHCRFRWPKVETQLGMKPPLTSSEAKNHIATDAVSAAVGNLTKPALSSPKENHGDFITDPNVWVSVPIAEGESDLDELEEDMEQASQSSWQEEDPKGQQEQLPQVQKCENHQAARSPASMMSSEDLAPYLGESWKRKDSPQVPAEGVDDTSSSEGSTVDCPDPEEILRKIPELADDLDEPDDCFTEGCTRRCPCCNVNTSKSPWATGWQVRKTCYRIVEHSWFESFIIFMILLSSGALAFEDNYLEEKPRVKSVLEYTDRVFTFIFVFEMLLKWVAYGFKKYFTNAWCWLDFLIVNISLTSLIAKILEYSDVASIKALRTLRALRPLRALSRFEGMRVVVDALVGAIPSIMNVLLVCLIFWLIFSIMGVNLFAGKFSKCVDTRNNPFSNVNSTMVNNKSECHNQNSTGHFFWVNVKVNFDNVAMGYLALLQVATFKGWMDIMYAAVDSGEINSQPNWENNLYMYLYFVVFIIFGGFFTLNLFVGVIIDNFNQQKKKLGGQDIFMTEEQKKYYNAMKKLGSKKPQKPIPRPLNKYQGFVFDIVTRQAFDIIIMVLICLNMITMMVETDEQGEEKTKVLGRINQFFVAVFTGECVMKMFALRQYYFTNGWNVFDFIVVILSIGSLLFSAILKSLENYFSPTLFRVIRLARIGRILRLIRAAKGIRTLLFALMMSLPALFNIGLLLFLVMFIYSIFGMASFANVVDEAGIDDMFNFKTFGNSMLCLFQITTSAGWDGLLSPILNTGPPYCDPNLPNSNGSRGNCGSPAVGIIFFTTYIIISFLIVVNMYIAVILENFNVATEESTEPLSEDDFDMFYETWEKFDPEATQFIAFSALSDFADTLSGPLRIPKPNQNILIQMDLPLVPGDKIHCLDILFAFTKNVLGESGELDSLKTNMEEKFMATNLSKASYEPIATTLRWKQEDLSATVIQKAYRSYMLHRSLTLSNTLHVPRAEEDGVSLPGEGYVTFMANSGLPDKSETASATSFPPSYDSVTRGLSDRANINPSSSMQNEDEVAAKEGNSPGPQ
Chain of Sodium channel protein type 10 subunit alpha (Rattus norvegicus, UniProt Q62968) (Q62968 whole entry): as the sequence (Q62968 whole entry, looked up) above
Chain of 5-hydroxytryptamine receptor 1B (Homo sapiens) (P28222 whole entry): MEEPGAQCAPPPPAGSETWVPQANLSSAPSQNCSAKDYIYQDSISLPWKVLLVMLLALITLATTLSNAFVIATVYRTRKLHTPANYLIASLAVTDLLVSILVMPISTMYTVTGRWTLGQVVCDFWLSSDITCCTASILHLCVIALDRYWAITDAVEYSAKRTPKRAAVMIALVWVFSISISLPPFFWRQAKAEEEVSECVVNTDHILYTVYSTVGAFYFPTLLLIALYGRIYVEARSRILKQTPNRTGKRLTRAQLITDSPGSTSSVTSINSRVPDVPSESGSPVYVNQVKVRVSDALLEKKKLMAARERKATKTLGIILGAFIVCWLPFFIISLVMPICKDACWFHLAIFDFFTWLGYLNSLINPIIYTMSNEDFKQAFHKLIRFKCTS

Structure (SMILES): Cc1cccc(C)c1OCC(C)N (configuration not stated) [MEXILETINE]
pIC50 [4]: 4.51
pIC50 [5]: 4.25
pIC50 [6]: 5.54
ED50 (Rattus norvegicus [7]): 102 µmol/kg
ED50 (Rattus norvegicus [8]): 45 µmol/kg
ED50 (Rattus norvegicus [9]): > 140 µmol/kg
Kp [10]: 1.4

Structure (SMILES): CN1CCC(NC(=O)c2ccc(-c3ccc(Cl)cc3)o2)CC1
pIC50 [11]: 5.72
inhibition [12]: 51%

Structure (SMILES): O=C(NCCN1CCCCC1)c1ccc(-c2ccc(Cl)cc2)o1
pIC50 [11]: 6.05
inhibition [12]: 59%
inhibition [1]: 29%

Structure (SMILES): O=C(NCCCN1CCCCC1)c1ccc(-c2ccc(Cl)cc2)o1
pIC50 [11]: 5.80
inhibition [12]: 52%

Further lines, with some results ahead:

inhibition [1]: 44%
inhibition [2]: 85%
inhibition [3]: 86%
Structure (SMILES): CC(C)(C)c1ccc(-c2ccc(C(=O)N3CCNCC3)o2)cc1

pIC50 [11]: 5.54
inhibition [12]: 41%
inhibition [13]: 55%
pIC50 [4]: 6.37
pIC50 [5]: 6.55
pIC50 [6]: 5.96
Kp [10]: 9
clearance [18]: 350 mL/min/kg
Cmax [19]: 130 ng/mL
Vd [20]: 24 L/kg
bioavailability [21]: 42%
Activity [22]: 60%
Activity [23]: 86%
Structure (SMILES): O=C(c1ccc(-c2ccc(Cl)cc2)o1)N1CCNCC1
pIC50 [14]: 5.34
ED50 (Rattus norvegicus [15]): 24 µmol/kg
ED50 (Rattus norvegicus [16]): > 300 µmol/kg
ED50 (Rattus norvegicus [17]): > 300 µmol/kg
ED50 (Rattus norvegicus [24]): > 300 µmol/kg

inhibition [25]: 55%
inhibition [26]: 90%
inhibition [13]: 87%
inhibition [1]: 35%
Structure (SMILES): CN1CCN(C(=O)c2ccc(-c3ccc(Oc4ccccc4)cc3)o2)CC1

inhibition [13]: 89%
inhibition [1]: 42%
Structure (SMILES): O=C(c1ccc(-c2ccc(OC(F)(F)F)cc2)o1)N1CCN(C2CCCCC2)CC1

pIC50 [11]: 5.00
inhibition [27]: 31%
Structure (SMILES): CN1CCN(C(=O)c2ccc(-c3ccc(Cl)cc3)o2)CC1

pIC50 [11]: 4.85
Structure (SMILES): O=C(c1ccc(-c2ccc(Cl)cc2)o1)N1CCN(c2cccc(C(F)(F)F)c2)CC1

inhibition [26]: 56%
inhibition [1]: 39%
inhibition [2]: 93%
Structure (SMILES): O=C(c1ccc(-c2ccc(Oc3ccccc3)cc2)o1)N1CCNCC1
